Measurements reported in article PMC12015351 (Scientific Reports, 2025).
pIC50: −log10 of the molar value.

How the values were obtained:
[1] = molecular target: 3CL Protease (SARS-CoV-2) (Severe acute respiratory syndrome coronavirus 2, UniProt P0DTD1); test: biochemical; conditions: read-out: inhibition of in vitro protease activity
[2] = test system: SARS-CoV-2-induced cytopathic effects in human A549 cells (A549/ACE2); conditions: live virus; cited from earlier work
[3] = test system: SARS-CoV-2-induced cytopathic effects in Vero E6; conditions: live virus; cited from earlier work
[4] = test system: SARS-CoV-2 replicon in Caco-2 cells; type: cell-based; conditions: for activity level in presence of Cnd: Caco-2, specific dose of Cnd (candesartan)
[5] = test system: 3CLpro; conditions: read-out: IC50 on 3CLpro activity; cited from earlier work
[6] = test system: Calu-3 cells; test: Cell viability assay, xCelligence RTCA-DP, Calu-3; type: cell-based, human
[7] = test system: SARS-CoV-2 replicon in Calu-3 cells; test: microbe, parasite or virus in culture; type: cell-based; conditions: for activity level in presence of Cnd: Calu-3, specific dose of Cnd (candesartan)
[8] = test system: Caco-2 cells; test: Cell viability assay, xCelligence RTCA-DP, Caco-2; type: cell-based, human; conditions: 50 µM
Outline: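 Impedance-based real-time cell index monitoring. Seeding in e-plates: 15 × 10³ cells/well for Calu-3, 10 × 10³ for Caco-2. Plates rested 20 min at room temperature, then held at 37 °C, 5% CO2. After 24 h, medium replaced with test compound at 50, 10, 2 or 0.4 µM; 2 replicates per line. Readings every 15 min for 72 h; ~100 h curves compared with control.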

[9] = test system: SARS-CoV-2 growth in lung cells; conditions: cited from earlier work
[10] = test system: SARS-CoV-2; conditions: mouse models; cited from earlier work
[11] = person with VITT after ChAdOx1-S vaccine; cited from earlier work
[12] = test system: 3CLpro; conditions: FRET-based enzymatic assay; cited from earlier work

C[C@@H]1CCO[C@H]2Cn3cc(C(=O)NCc4ccc(F)cc4F)c(=O)c(O)c3C(=O)N12 [Drug B23, Dolutegravir]
inhibition at 50 µM [1]: ≥ 50%

CC(=O)[C@@]1(O)CC[C@H]2[C@@H]3C[C@H](C)C4=CC(=O)C=C[C@]4(C)[C@@]3(F)[C@@H](O)C[C@@]21C [Drug B9, Fluorometholone]
inhibition at 50 µM [1]: ≥ 50%

O=c1[nH]c2ccccc2n1C1CCN(CCCC(c2ccc(F)cc2)c2ccc(F)cc2)CC1 [Drug B11, Pimozide]
inhibition of SARS-CoV-2-induced cytopathic effects [2]: significant inhibition
inhibition at 50 µM [1]: ≥ 50%
inhibition of SARS-CoV-2-induced cytopathic effects [3]: significant inhibition
activity level in presence of Cnd [4]: activity at the nanomolar (nM) level
pIC50 [5]: 4.37
effect on cell proliferation (cell index) ([6]; 50 µM): reduced cell proliferation
activity level in presence of Cnd [7]: activity at the nanomolar (nM) level

CC1(C)O[C@@H]2C[C@H]3[C@@H]4CCC5=CC(=O)C=C[C@]5(C)[C@H]4[C@@H](O)C[C@]3(C)[C@]2(C(=O)CO)O1 [Drug B7, Desonide]
inhibition at 50 µM [1]: ≥ 50%

CC(C)C(=O)OCC(=O)[C@@]12O[C@H](C3CCCCC3)O[C@@H]1C[C@H]1[C@@H]3CCC4=CC(=O)C=C[C@]4(C)[C@H]3[C@@H](O)C[C@@]12C [Drug B12, Ciclesonide]
effect on cell proliferation (cell index) [8]: toxic effects
effect on cell proliferation (cell index) ([6]; 50 µM): reduced cell proliferation

CC(C)(C)c1cc(C(C)(C)C)c(NC(=O)c2c[nH]c3ccccc3c2=O)cc1O [ivacaftor]
SARS-CoV-2 growth [9]: inhibit SARS-CoV-2 growth
SARS-CoV-2 growth [10]: inhibit SARS-CoV-2 growth

Cc1c(O)cccc1C(=O)N[C@@H](CSc1ccccc1)[C@H](O)CN1C[C@H]2CCCC[C@H]2C[C@H]1C(=O)NC(C)(C)C [Drug B21, Nelfinavir]
inhibition at 50 µM [1]: ≥ 50%

Cc1ccc(NC(=O)C2(c3ccc4c(c3)OC(F)(F)O4)CC2)nc1-c1cccc(C(=O)O)c1 [Drug B22, Lumacaftor]
SARS-CoV-2 growth [9]: inhibit SARS-CoV-2 growth
inhibition at 50 µM [1]: ≥ 50%
IC50 range in words, Caco-2 [4]: sub-micromolar range
activity level in presence of Cnd [4]: activity at the nanomolar (nM) level
IC50 range in words, Calu-3 [7]: sub-micromolar range
SARS-CoV-2 growth [10]: inhibit SARS-CoV-2 growth

CC1(C)O[C@@H]2C[C@H]3[C@@H]4C[C@H](F)C5=CC(=O)C=C[C@]5(C)[C@@]4(F)[C@@H](O)C[C@]3(C)[C@]2(C(=O)CO)O1 [Drug B2, Fluocinolone]
inhibition at 50 µM [1]: ≥ 50%

NC(=O)C(c1ccccc1)(c1ccccc1)[C@@H]1CCN(CCc2ccc3c(c2)CCO3)C1 [Drug B25, Darifenacin]
effect on cell proliferation (cell index) ([6]; 25 µM, after a certain period): reduced cell proliferation
effect on cell proliferation (cell index) ([6]; 50 µM): reduced cell proliferation

CC(C)COCC(CN(Cc1ccccc1)c1ccccc1)N1CCCC1 (stereo not shown) [bepridil]
inhibition of SARS-CoV-2-induced cytopathic effects [2]: significant inhibition
inhibition of SARS-CoV-2-induced cytopathic effects [3]: significant inhibition

CC(=O)OCC(=O)[C@@]12OC3(CCCC3)O[C@@H]1C[C@H]1[C@@H]3CCC4=CC(=O)C=C[C@]4(C)[C@@]3(F)[C@@H](O)C[C@@]12C [Drug B5, Amcinonide]
inhibition at 50 µM [1]: ≥ 50%
activity level in presence of Cnd [4]: activity at the nanomolar (nM) level
IC50 ([7]; Severe acute respiratory syndrome coronavirus 2, Calu-3, read-out: IC50 (µM) in Calu-3 cells): 2 to 5 µM

CC1=NN(c2ccc(C)c(C)c2)C(=O)/C1=N\Nc1cccc(-c2cccc(C(=O)O)c2)c1O [Elt, Eltrombopag]
effect on cell proliferation (cell index) [8]: toxic effects
inhibition at 50 µM [1]: ≥ 50%
activity level in presence of Cnd [4]: activity at the nanomolar (nM) level
effect on cell proliferation (cell index) ([6]; 50 µM): reduced cell proliferation
activity level in presence of Cnd [7]: activity at the nanomolar (nM) level
platelet levels [11]: normalized

COc1ccc2c(O[C@@H]3C[C@H]4C(=O)N[C@]5(C(=O)NS(=O)(=O)C6CC6)C[C@H]5/C=C\CCCCN(C)C(=O)[C@@H]4C3)cc(-c3nc(C(C)C)cs3)nc2c1C [Drug B18, Simeprevir]
effect on cell proliferation (cell index) [8]: toxic effects

CCOc1nc2cccc(C(=O)O)c2n1Cc1ccc(-c2ccccc2-c2nnn[nH]2)cc1 [Cnd, Candesartan]
inhibition at 50 µM [1]: ≥ 50%
IC50 range in words, Caco-2 [4]: sub-micromolar range
inhibitory activity on 3CLpro [12]: did not confirm
IC50 range in words, Calu-3 [7]: sub-micromolar range
